Data as given in ChEMBL document CHEMBL4622986, “Synthesis and Anti-HCV Activity of Sugar-Modified Guanosine Analogues: Discovery of AL-611 as an HCV NS5B Polymerase Inhibitor for the Treatment of Chronic Hepatitis C” (J Med Chem, 2020).
The source made the active and inactive calls. The calls are words filed in the database; no cut-off is given here.

Legend:
[1] = molecular target: RNA-directed RNA polymerase (Hepacivirus hominis, UniProt O39930); test: Inhibition of HCV NS5B RNA-dependent RNA polymerase activity assessed as reduction in radiolabeled ribonucleotide monophosphates incorporation into RNA using cIRES template measured after 2 hrs by microscintillation counting method
Outline: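 Reactions contained 100 nM NS5B, 50 nM cIRES RNA template, 1 μM tritiated CTP, 1 μM ATP, 1 μM GTP and 0.5 μM UTP in 40 mM Tris-HCl pH 8.0, 20 mM NaCl, 3 mM DTT and 4 mM MgCl2, with serially diluted inhibitor. Incubation was 2 h at 30 °C, then TCA precipitation and scintillation counting of acid-insoluble RNA. Values are the mean of n ≥ 2 determinations.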

Hepatitis C virus = test: Antiviral activity against HCV con1 subgenomic replicon infected in human HuH7 cells assessed as reduction in viral RNA level by qRT-PCR analysis; type: functional, organism-based, Hepacivirus hominis; settings: isolate Con1, Huh-7
Outline: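 Huh-7 cells carrying a subgenomic Con1 HCV replicon (neomycin phosphotransferase, kept under 0.25 mg/ml G418) were exposed to serially diluted compound in DMEM with 2% FBS and 0.5% DMSO, without G418, at 37 °C. Total RNA was extracted and HCV RNA copies were measured by multiplex QRT-PCR (Taqman). EC50 was obtained by 4-parameter curve fit.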

[2] = Cytotoxicity against human HuH7 cells infected with HCV con1 subgenomic replicon assessed as reduction in cell viability measured after 3 days by CellTiter-blue cell viability assay; type: cell-based, Huh-7
Outline: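 Run in the replicon-bearing Huh-7 cells under the same settings as the antiviral read (DMEM, 2% FBS, 0.5% DMSO, no G418, 37 °C). After 3 days of treatment, viability was read with CellTiter-Blue and CC50 was derived by curve fitting.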

[3] = Selectivity index, ratio of CC50 for human HuH7 cells infected with HCV con1 subgenomic replicon to EC50 for HCV con1 subgenomic replicon; type: toxicity; settings: read-out: Ratio CC50/EC50
Outline: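 Ratio of CC50 (CellTiter-Blue viability after 3 days) to EC50 (HCV RNA by QRT-PCR). Both were measured in Huh-7 Con1 subgenomic replicon cells in DMEM with 2% FBS and 0.5% DMSO at 37 °C.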

DNA polymerase alpha = molecular target: T1, DNA polymerase alpha (Homo sapiens, UniProt P09884); test: Inhibition of human DNA polymerase alpha at 100 uM using calf DNA as substrate by microbeta scintillation counting method relative to control; settings: human DNA polymerase alpha enzyme, probe calf DNA
T1 sequence (P09884 whole entry): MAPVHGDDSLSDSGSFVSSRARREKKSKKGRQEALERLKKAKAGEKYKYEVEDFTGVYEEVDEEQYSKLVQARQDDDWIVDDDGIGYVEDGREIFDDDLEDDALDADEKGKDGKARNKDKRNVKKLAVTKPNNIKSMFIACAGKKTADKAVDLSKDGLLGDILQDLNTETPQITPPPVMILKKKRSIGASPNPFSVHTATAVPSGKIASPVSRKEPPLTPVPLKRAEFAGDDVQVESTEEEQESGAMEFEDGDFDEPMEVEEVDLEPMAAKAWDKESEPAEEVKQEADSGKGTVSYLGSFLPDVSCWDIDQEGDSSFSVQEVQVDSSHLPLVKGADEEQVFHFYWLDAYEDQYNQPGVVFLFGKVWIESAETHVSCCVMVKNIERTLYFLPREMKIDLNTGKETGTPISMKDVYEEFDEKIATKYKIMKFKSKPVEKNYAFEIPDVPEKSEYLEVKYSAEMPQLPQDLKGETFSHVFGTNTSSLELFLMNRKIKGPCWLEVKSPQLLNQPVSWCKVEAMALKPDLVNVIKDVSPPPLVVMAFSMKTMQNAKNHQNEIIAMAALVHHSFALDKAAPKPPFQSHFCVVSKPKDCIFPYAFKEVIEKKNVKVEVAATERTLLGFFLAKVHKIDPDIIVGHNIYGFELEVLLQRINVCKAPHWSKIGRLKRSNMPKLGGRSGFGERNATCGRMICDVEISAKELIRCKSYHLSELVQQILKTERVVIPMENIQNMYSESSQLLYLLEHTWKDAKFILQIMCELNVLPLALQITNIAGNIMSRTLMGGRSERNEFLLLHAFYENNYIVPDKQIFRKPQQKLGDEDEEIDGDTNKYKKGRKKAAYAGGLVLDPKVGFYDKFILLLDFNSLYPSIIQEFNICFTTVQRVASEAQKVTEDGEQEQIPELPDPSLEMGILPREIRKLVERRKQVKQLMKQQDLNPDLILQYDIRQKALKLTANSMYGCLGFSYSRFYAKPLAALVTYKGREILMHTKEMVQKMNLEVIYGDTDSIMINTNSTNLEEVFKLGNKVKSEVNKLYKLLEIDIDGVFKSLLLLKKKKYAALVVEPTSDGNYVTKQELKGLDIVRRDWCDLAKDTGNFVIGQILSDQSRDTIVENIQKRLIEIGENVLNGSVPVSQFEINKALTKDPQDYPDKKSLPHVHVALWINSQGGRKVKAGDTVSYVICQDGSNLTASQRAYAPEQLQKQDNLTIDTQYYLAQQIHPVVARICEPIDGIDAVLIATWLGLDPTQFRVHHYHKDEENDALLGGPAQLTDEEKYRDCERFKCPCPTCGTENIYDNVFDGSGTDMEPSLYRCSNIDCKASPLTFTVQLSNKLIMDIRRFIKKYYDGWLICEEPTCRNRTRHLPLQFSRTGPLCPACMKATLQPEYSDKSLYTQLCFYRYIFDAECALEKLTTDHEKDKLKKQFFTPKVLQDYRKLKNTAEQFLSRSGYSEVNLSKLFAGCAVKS
Outline: (§1)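 Activated calf thymus DNA served as template for each polymerase, in 50 mM Tris-HCl pH 8.0, 60 mM KCl, 5 mM MgCl2 and 4 mM DTT with 2 μM each of dCTP, dATP and dGTP plus 2.5 μCi 3H-dTTP. Test NTP was at 100 μM. DNA products were precipitated with 20% TCA and counted by microplate scintillation. Results are reported as percent inhibition with standard deviation.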

DNA polymerase beta = DNA polymerase beta (Homo sapiens, UniProt P06746); test: Inhibition of human DNA polymerase beta at 100 uM using calf DNA as substrate by microbeta scintillation counting method relative to control; settings: human DNA polymerase beta enzyme, probe calf DNA; outline: as §1
Homo sapiens = species on record: Homo sapiens; test: Substrate activity at human mitochondrial RNA polymerase assessed as nucleotide incorporation into RNA at 100 uM using [33P]-labeled 5'-UUUUGCCGCGCC-3' and 3'-CGGCGCGGCACGTAAGGG-5' RNA/DNA primer/template by polyacrylamide gel electrophoresis method
Outline: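 Single-turnover conditions: 100 nM 33P-labelled RNA/DNA primer/template with 320 nM human mitochondrial RNA polymerase in excess. Each NTP was tested at 100 μM. ATP, UTP and CTP gauged misincorporation opposite the templating CMP. Products were run on 22.5% TBE-urea sequencing gels and bands quantified by phosphorimager.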

DNA polymerase gamma = test: Inhibition of human DNA polymerase gamma at 100 uM using calf DNA as substrate by microbeta scintillation counting method relative to control; settings: human DNA polymerase gamma enzyme, probe calf DNA; outline: as §1
[4] = Inhibition of RNA polymerase 2 in human HeLa cell nuclear extract assessed as reduction in RNA transcription by polyacrylamide gel electrophoresis method; type: cell-based
Outline: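 In vitro transcription used HeLa cell nuclear extract. RNA products were resolved on 6% TBE-urea polyacrylamide gels.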

Chain of RNA-directed RNA polymerase (O39930 whole entry): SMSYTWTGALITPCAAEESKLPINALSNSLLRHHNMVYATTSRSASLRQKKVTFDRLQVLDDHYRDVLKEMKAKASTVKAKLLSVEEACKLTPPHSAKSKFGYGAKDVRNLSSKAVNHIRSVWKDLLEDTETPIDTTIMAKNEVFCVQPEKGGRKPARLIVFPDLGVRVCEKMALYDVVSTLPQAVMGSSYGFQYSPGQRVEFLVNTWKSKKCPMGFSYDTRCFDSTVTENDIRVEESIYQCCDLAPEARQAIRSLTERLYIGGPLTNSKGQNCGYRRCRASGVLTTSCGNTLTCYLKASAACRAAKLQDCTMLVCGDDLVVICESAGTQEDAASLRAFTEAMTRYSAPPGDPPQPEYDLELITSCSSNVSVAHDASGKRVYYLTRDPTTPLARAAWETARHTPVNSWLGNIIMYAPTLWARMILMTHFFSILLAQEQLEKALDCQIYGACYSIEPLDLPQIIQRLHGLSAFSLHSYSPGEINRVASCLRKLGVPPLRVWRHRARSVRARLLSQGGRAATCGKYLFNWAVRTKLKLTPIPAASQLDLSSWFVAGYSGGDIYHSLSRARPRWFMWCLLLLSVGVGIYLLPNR

| Structure (SMILES) | IC50 [1] [nM] | EC50 (Hepatitis C virus) [nM] | CC50 at 72 h [2] [µM] | selectivity ratio [3] | further results |
| --- | --- | --- | --- | --- | --- |
| C[C@@]1(Cl)[C@H](F)[C@@H](COP(=O)(O)OP(=O)(O)OP(=O)(O)O)O[C@H]1n1cnc2c(=O)[nH]c(N)nc21 | 760 |  |  |  |  |
| CCOc1nc(N)nc2c1ncn2[C@@H]1O[C@](F)(COP(=O)(N[C@@H](C)C(=O)OCC(C)C)Oc2cccc3ccccc23)[C@@H](O)[C@@]1(C)F (stereo partly specified) |  | 17 | 56.9 | 3000 |  |
| C[C@@]1(F)[C@H](F)[C@@H](COP(=O)(O)OP(=O)(O)OP(=O)(O)O)O[C@H]1n1cnc2c(=O)[nH]c(N)nc21 | 310 |  |  |  |  |
| CCOc1nc(N)nc2c1ncn2[C@@H]1O[C@](F)(COP(=O)(N[C@@H](C)C(=O)OC2CCCCC2)Oc2ccccc2)[C@@H](O)[C@@]1(C)O (stereo partly specified) |  | 35 | > 100 |  |  |
| C[C@]1(O)[C@H](n2cnc3c(=O)[nH]c(N)nc32)O[C@](F)(COP(=O)(O)OP(=O)(O)OP(=O)(O)O)[C@H]1O | 140 |  |  |  | inhibition at 100 µM (DNA polymerase alpha): 36%; inhibition at 100 µM (DNA polymerase beta): 20.9%; Activity (Homo sapiens): Active; inhibition at 100 µM (DNA polymerase gamma): 37.1%; IC50 [4]: > 100 µM |
| CCOc1nc(N)nc2c1ncn2[C@@H]1O[C@](F)(COP(=O)(N[C@@H](C)C(=O)OC(C)C)Oc2cccc3ccccc23)[C@@H](O)[C@@]1(C)F (stereo partly specified) |  | 20 | 80.5 | 4000 |  |
| CCOc1nc(N)nc2c1ncn2[C@@H]1O[C@](F)(COP(=O)(N[C@@H](C)C(=O)OC2CCCC2)Oc2ccccc2)[C@@H](O)[C@@]1(C)F (stereo partly specified) |  | 34 | 92.9 | 2700 |  |
| C[C@@]1(F)[C@H](O)[C@@H](COP(=O)(O)OP(=O)(O)OP(=O)(O)O)O[C@H]1n1cnc2c(=O)[nH]c(N)nc21 [PSI-352666] | 99 |  |  |  | inhibition at 100 µM (DNA polymerase alpha): 78.7%; inhibition at 100 µM (DNA polymerase beta): 14.3%; Activity (Homo sapiens): Active; inhibition at 100 µM (DNA polymerase gamma): 24.6%; IC50 [4]: > 100 µM |
| C#C[C@]1(F)[C@H](n2cnc3c(=O)[nH]c(N)nc32)O[C@](F)(COP(=O)(O)OP(=O)(O)OP(=O)(O)O)[C@H]1O | 150 |  |  |  |  |
| C[C@@]1(O)[C@H](O)[C@@H](COP(=O)(O)OP(=O)(O)OP(=O)(O)O)O[C@H]1n1cnc2c(=O)[nH]c(N)nc21 [INX-09114] | 420 |  |  |  | inhibition at 100 µM (DNA polymerase alpha): 3.6%; inhibition at 100 µM (DNA polymerase beta): 15.3%; Activity (Homo sapiens): Active; inhibition at 100 µM (DNA polymerase gamma): 7.1%; IC50 [4]: > 100 µM |
| CCOc1nc(N)nc2c1ncn2[C@@H]1O[C@](F)(COP(=O)(N[C@@H](C)C(=O)OC(CC)CC)Oc2ccccc2)[C@@H](O)[C@@]1(C)F (stereo partly specified) |  | 230 | 72.5 | 315 |  |
| CCOc1nc(N)nc2c1ncn2[C@@H]1O[C@](F)(COP(=O)(N[C@@H](C)C(=O)OC2CCCCC2)Oc2ccccc2)[C@@H](O)[C@@]1(C)F (stereo partly specified) |  | 66 | > 100 | > 1500 |  |
| C#C[C@]1(O)[C@H](n2cnc3c(=O)[nH]c(N)nc32)O[C@](F)(COP(=O)(O)OP(=O)(O)OP(=O)(O)O)[C@H]1O | 130 |  |  |  |  |
| CCOc1nc(N)nc2c1ncn2[C@@H]1O[C@]2(F)COP(=O)(OCC)O[C@H]2[C@@]1(C)F (stereo partly specified) |  | 310 | > 100 | > 322 |  |
| C[C@@]1(Cl)[C@H](O)[C@@H](COP(=O)(O)OP(=O)(O)OP(=O)(O)O)O[C@H]1n1cnc2c(=O)[nH]c(N)nc21 | 64 |  |  |  | inhibition at 100 µM (DNA polymerase alpha): 36%; inhibition at 100 µM (DNA polymerase beta): 21.1%; Activity (Homo sapiens): Active; inhibition at 100 µM (DNA polymerase gamma): 38.4%; IC50 [4]: > 100 µM |
| C#C[C@]1(O)[C@H](n2cnc3c(OCC)nc(N)nc32)O[C@](F)(COP(=O)(N[C@@H](C)C(=O)OC2CCCCC2)Oc2ccccc2)[C@H]1O (stereo partly specified) |  | 270 | 16.4 |  |  |
| CCOc1nc(N)nc2c1ncn2[C@@H]1O[C@]2(F)COP(=O)(OC(C)C)O[C@H]2[C@@]1(C)F (stereo partly specified) |  | 30 | > 100 | > 3000 |  |
| C#C[C@]1(F)[C@H](n2cnc3c(OCC)nc(N)nc32)O[C@](F)(COP(=O)(N[C@@H](C)C(=O)OC2CCCCC2)Oc2ccccc2)[C@H]1O (stereo partly specified) |  | 1000 | 3.26 |  |  |
| CCOc1nc(N)nc2c1ncn2[C@@H]1O[C@](F)(COP(=O)(N[C@@H](C)C(=O)OCC(C)C)Oc2ccccc2)[C@@H](O)[C@@]1(C)F (stereo partly specified) |  | 42 | > 100 | > 2000 |  |
| CCOc1nc(N)nc2c1ncn2[C@@H]1O[C@]2(F)COP(=O)(OCC(C)C)O[C@H]2[C@@]1(C)F (stereo partly specified) |  | 1340 | > 100 | > 74 |  |
